ChEMBL document CHEMBL4145584, “Non-geminal Aliphatic Dihalogenation Pattern in Dichlorinated Diaporthins from Hamigera fusca NRRL 35721” (2018)

How the values were obtained:
Format in all cases: functional
SH-SY5Y = assay: Cytotoxicity against human SH-SY5Y cells after 72 hrs by MTT assay
Method in brief: (§1)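 Human cell panel of fibroblasts (CCD25sk), neuroblastoma (SHSY5), pancreatic carcinoma (MiaPaca-2), breast adenocarcinoma (MCF-7), hepatocellular carcinoma (HepG2), melanoma (A2058) and lung carcinoma (A549), tested by colorimetric MTT viability read-out. Doxorubicin served as positive control, and results were expressed as CC50.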

A549 = assay: Cytotoxicity against human A549 cells after 72 hrs by MTT assay; conditions: A549, 72 h; method in brief: as §1
MIA PaCa-2 = assay: Cytotoxicity against human MIAPaCa2 cells after 72 hrs by MTT assay; conditions: MIA PaCa-2, 72 h; method in brief: as §1
A2058 = assay: Cytotoxicity against human A2058 cells after 72 hrs by MTT assay; conditions: A2058, 72 h; method in brief: as §1
HepG2 = assay: Cytotoxicity against human HepG2 cells after 72 hrs by MTT assay; conditions: HepG2, 72 h; method in brief: as §1
[1] = Cytotoxicity against human CCD25sk cells after 72 hrs by MTT assay; method in brief: as §1
MCF7 = assay: Cytotoxicity against human MCF7 cells after 72 hrs by MTT assay; conditions: MCF7, 72 h; method in brief: as §1
HeLa = assay: Cytotoxicity against human HeLa cells

COc1cc(OC)c2c(=O)oc([C@@H](Cl)[C@@H](O)CCl)cc2c1 (relative stereo)
CC50 (SH-SY5Y): 36.2 µM

COc1cccc2c1C(=O)c1c(O)c3c(c(O)c1C2=O)C[C@@](O)(C(=O)CO)C[C@@H]3O[C@H]1C[C@H](N)[C@H](O)[C@H](C)O1 [DOXORUBICIN]
CC50 (A549): 10.5 µM | CC50 (MIA PaCa-2): 2.97 µM | CC50 (A2058): 1.79 µM | CC50 (HepG2): 1.95 µM | CC50 (SH-SY5Y): 0.7 µM | CC50 [1]: 0.85 µM | CC50 (MCF7): 7 µM

COc1cc(OC)c2c(=O)oc([C@H](Cl)[C@@H](O)CCl)cc2c1 (relative stereo)
CC50 (SH-SY5Y): 39.2 µM

COc1cc(O)c2c(=O)oc(C[C@@H](O)C(Cl)Cl)cc2c1
CC50 (HeLa): 28 µM

COc1cc(OC)c2c(=O)oc(C[C@@H](O)C(Cl)Cl)cc2c1
CC50 (SH-SY5Y): 19.4 µM | CC50 [1]: 27 µM
